# Source: PubChem BioAssay (Sanford-Burnham Center for Chemical Genomics)
# STEP block = inhibitors of human striatal-enriched phosphatase STEP. P54829. AID 588621. 360,000 tested, 0.25% active. recombinant STEP, OMFP fluorogenic substrate, fluorescence. inhibition, % at 20 µM;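 active = inhibition at 20 µM, scaled per plate between control wells, above about 37%, limit read from the data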;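 note: 0% = DMSO with enzyme and substrate and 100% = substrate only without enzyme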
# Target sequence (P54829 whole entry, looked up): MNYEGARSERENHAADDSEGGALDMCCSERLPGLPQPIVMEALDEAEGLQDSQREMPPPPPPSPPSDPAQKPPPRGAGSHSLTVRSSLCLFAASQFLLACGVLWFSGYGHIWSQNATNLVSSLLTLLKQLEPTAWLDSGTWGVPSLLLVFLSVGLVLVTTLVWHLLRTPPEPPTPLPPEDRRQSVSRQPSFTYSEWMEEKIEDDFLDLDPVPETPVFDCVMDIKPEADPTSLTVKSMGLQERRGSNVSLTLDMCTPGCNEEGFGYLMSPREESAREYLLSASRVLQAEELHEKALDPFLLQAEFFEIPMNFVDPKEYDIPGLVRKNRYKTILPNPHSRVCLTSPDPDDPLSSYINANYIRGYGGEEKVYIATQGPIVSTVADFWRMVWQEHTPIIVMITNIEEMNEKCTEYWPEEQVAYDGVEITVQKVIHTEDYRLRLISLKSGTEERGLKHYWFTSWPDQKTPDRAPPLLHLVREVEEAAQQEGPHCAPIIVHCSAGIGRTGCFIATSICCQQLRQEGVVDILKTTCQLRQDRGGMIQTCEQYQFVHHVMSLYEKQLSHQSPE
#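 material = STEP tyrosine phosphatase | reagent = fluorogenic phosphatase substrate OMFP at 25 µM final | doses = single compound dose of 20 µM, 1% DMSO final | schedule = 20 min reaction, room temperature, in the dark | measured by = fluorescence, 480/540 nm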
# LMPTP block = blocks human LMPTP phosphatase; P24666; recombinant LMPTP-A, OMFP fluorogenic substrate, fluorescence intensity; inhibition, % at 20 µM; 360,000 tested, 0.22% active; AID 651560;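 active = compounds that cut the enzyme signal by at least half of the control window in the single-dose screen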;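 note: plate controls were DMSO wells with enzyme plus substrate for no effect and substrate without enzyme for full effect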
#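 Test system: LMPTP-A phosphatase enzyme. Amount: LMPTP-A at 0.625 nM final in the reaction. Reagent: OMFP substrate, 400 µM final. Times: 50 min at room temperature. Signal: endpoint fluorescence intensity from OMFP dephosphorylation. Read-out basis: % inhibition. Benchmarks: no-enzyme and uninhibited controls.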
# SUMO1-SIM PPI = alters human SUMO1 binding to SIM partners | P63165 | 360,000 tested, 0.33% active | SUMO1 binding to a labelled peptide, TR-FRET, 1 h | inhibition, % at 20 µM; in the data active = inhibition above about 37%
# DNMT1 block = blocks human DNA methyltransferase DNMT1. inhibition (reported as % activation of signal), % at 10 µM. DNMT1 molecular beacon, Hinp1I cleavage, fluorescence. P26358. 360,000 tested, 0.83% active; in the data active = inhibition above about 50%
# Scp1 inh = Scp-1 (human) phosphatase inhibition | AID 493091 | 340,000 tested, 0.88% active | Recombinant Scp1, phosphopeptide, malachite green phosphate absorbance | Q9GZU7 | inhibition, % at 20 µM;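 active = inhibition above about 50% at 20 µM, limit read from the data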;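 note: plate controls were DMSO wells with enzyme for no effect and wells lacking enzyme for full effect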
#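 Times: enzyme reaction 45 min at room temperature, colour 5 min, stabilisation 30 min. Material: SCP-1 catalytic fragment, aa 76-261. Medium: Acidic Tris acetate buffer with magnesium and detergent. Signal: colorimetric free-phosphate detection, absorbance 630 nm. Read-out basis: % inhibition of SCP-1 phosphate liberation. Reagent: Phosphorylated 17-residue peptide substrate.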
# * marks the source's active call; other numbers are inactive results; . = no result given. Most compounds without a hit are left out; they make up all but 1.7% or so of the library.
SMILES,STEP block,LMPTP block,SUMO1-SIM PPI,DNMT1 block,Scp1 inh
COc1ccc(S(=O)(=O)N2CCN(C(=O)C3CC3)CC2)cc1Br,-0.3,-0.5,-2.2,-1.0,-2.5
COc1ccc2c(c1O)Cc1ccccc1C2=O,1.9,-0.8,55.0*,-24.1,-3.1
CC1(C)CC2CC(C)(CN2S(=O)(=O)c2ccc(F)cc2F)C1 (centres undefined),1.6,-0.2,1.6,3.4,24.3
COC1=C(Br)C(=O)c2ncccc2C1=O,8.9,11.9,48.5*,91.4*,2.2
CN(C(=O)CSc1nnc(-c2ccco2)n1C)C1CCCCC1,-2.6,-0.4,7.2,8.2,5.1
CC(C)COC(=O)N1CCCCC1c1cc(C(=O)N2CCOCC2)no1 (centres undefined),0.1,-0.4,-0.5,3.2,.
N#Cc1c(N)c(C#N)c(-c2ccc(O)cc2)c2c1CCCC2,-5.1,0.7,5.5,-5.8,-15.0
CC(=O)Nc1ccc(NC(=O)CSc2ccc(-c3ccc(-n4ccnc4)cc3)nn2)cc1,2.1,8.1,41.8*,-3.3,-0.8
CCOC(=O)c1c2c(n(-c3ccc(OC)cc3)c1C)C(=O)C(=O)c1ccccc1-2,8.2,21.5,13.1,85.7*,-13.3
CCCc1nc2c(=O)n(C)c(=O)nc-2n(C)n1,75.6*,71.5*,27.3,96.8*,-7.4
CC(=O)Nc1ccc(NC(=O)C(C)NC(C)c2cccc3ccccc23)cc1 (centres undefined),-1.3,-0.2,0.4,-1.3,-0.8
CCN(CC)c1ccc(Nc2nc(N3CCOCC3)c3ccccc3n2)cc1,5.2,8.0,-0.3,-8.8,-7.0
Cc1c(C(=O)Nc2nc(-c3ccccn3)cs2)oc2ccccc12,77.1*,4.4,7.2,-9.1,9.5
O=S(=O)(O)c1ccc(O)c2cc(Nc3ccccc3)ccc12,99.4*,95.6*,120.2*,96.0*,95.8*
O=C(Nc1ccc(F)cc1)C1CCCN1S(=O)(=O)c1ccc(Br)cc1 (centres undefined),-2.4,-1.6,3.5,1.8,-4.0
NNc1ccc([N+](=O)[O-])c2[nH][nH]c(=O)c12,96.2*,84.0*,98.6*,84.7*,.
O=C(Cc1ccc(-n2c(=O)c3ccccc3n(Cc3ccc(F)cc3)c2=O)cc1)NCC1CCCO1 (centres undefined),2.0,0.0,40.0*,0.6,-30.4
COc1ccc(-n2nnnc2SCC(=O)NNC(=O)c2ccc([N+](=O)[O-])cc2)cc1,-1.9,1.1,19.3,2.8,5.0
Cc1ccc(S(=O)(=O)N2C[C@@H](C)[C@]3(C2)[C@H](O)[C@H](OC(=O)NC2CC2)C[C@H]2C(=O)N(c4ccccc4)C(=O)[C@H]23)cc1,1.0,-0.8,-0.7,-6.5,.
CC(C)NC(=O)C1Cc2c(-c3ccc4c(c3)OCO4)ccnc2O1 (centres undefined),1.2,-1.4,4.3,2.7,.
COc1cccc(N2CC(NS(=O)(=O)c3ccc4ccccc4c3)CC2=O)c1 (centres undefined),-0.3,0.5,-5.2,-2.7,-12.8
COc1cc(/C=C2\C(C)=C(C#N)c3nc(N)c(C#N)c(C)c32)ccc1OCC(=O)O,0.5,10.4,45.5*,-3.0,0.2
Cc1ccc2nc(N3C(=O)C(O)=C(C(=O)c4cc5ccccc5o4)C3c3cccs3)sc2c1 (centres undefined),12.2,35.5,8.0,77.6*,-23.5
CC(C)C[C@@H](CNCC(=O)[C@H](CC(=O)O)NC(=O)c1[nH]cnc1C(=O)N[C@H](CN)CC(C)C)NC(=O)c1nc[nH]c1C(=O)N[C@@H](Cc1ccccc1)C(=O)O,-1.0,-1.8,47.9*,6.9,-2.1
O=C(NCCCCO)c1c(-c2ccccc2)oc2c1C(OCCCCCO)CCC2 (centres undefined),.,-0.5,2.0,.,.
O=C(OCCNc1nc(-c2ccccc2)nc2ccccc12)c1ccncc1,-2.5,62.3*,2.4,-5.9,-1.1
